Most compounds without a hit are left out; they make up all but 2% or so of the library.
VLA-4 inh: inhibition in a human VLA-4 binding assay; P13612; VLA-4 expressing cells, ligand binding flow cytometry; 0.2% of 330,000 active; inhibition, % (about 7 µM as worked out from the volumes in the protocol); in the data active means inhibition above about 50%
Exocytosis inh: lytic granule exocytosis inhibition; TALL-104 LAMP-1 surface exposure, flow cytometry; cells stimulated with thapsigargin and PMA; inhibition, % at 10 µM; 0.66% of 360,000 active; AID 651702;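 active means inhibition above about 55%, limit read from the data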
DAGLB inh: diacylglycerol lipase beta (human) inhibition; 0.059% of 340,000 active; Q8NCG7; HEK293T DAGLB membrane lysate, EnzChek fluorogenic substrate; AID 504411; inhibition, % at 5.17 µM; in the data active means inhibition above about 34%;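 further: 0% = enzyme with vehicle and 100% = wells lacking enzyme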
MT1-MMP act inh: inhibitors of human MT1-MMP activation; HT1080 RFP-PRO-GFP cells, GFP/RFP ratio fluorescence, overnight; percent of plate control window, DMSO zero; 0.061% of 360,000 active; GFP/RFP ratio change, % at 20 µM; P50281;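 active means GFP/RFP ratio change of at least 30% with cell ATP level not reduced by more than half and red fluorescence within 50% of control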
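Compound: 20 µM single dose, 1% DMSO / System: HT1080 RFP-PRO-GFP cells / Controls: DMSO and RFP-L50D-GFP cell wells / Read-out basis: GFP/RFP fluorescence ratio / Schedule: overnight compound exposure at 37 °C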
FGF22 binding: shifts melting point of recombinant human FGF22; 1.5% of 340,000 active; AID 651658; recombinant FGF22 thermal shift, SYPRO orange fluorescence; percent of sucrose octasulfate shift, DMSO zero; activity (Tm shift, normalised), % at 9.99 µM; Q9HCT0;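 active means mean Tm shift, scaled 0 neutral to 100 positive control, at about 1.3% or above, every replicate too, limit read from the data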
ABCB6 inh 2: human ABCB6 transporter inhibition | Q9NP58 | K562-ABCB6 porphyrin accumulation, flow cytometry, 1 h; hits give low values | fluorescence ratio to DMSO, % at 10 µM | 0.19% of 360,000 active | AID 602162;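 active means fluorescence ratio to DMSO below 75%, the collection mean minus 3 SD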;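 further: signal is porphyrin accumulated inside mitochondria; 100% equals median channel fluorescence of DMSO control wells; lower ratio means ABCB6 inhibition with less porphyrin fluorescence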
Target sequence (Q9NP58 whole entry, looked up): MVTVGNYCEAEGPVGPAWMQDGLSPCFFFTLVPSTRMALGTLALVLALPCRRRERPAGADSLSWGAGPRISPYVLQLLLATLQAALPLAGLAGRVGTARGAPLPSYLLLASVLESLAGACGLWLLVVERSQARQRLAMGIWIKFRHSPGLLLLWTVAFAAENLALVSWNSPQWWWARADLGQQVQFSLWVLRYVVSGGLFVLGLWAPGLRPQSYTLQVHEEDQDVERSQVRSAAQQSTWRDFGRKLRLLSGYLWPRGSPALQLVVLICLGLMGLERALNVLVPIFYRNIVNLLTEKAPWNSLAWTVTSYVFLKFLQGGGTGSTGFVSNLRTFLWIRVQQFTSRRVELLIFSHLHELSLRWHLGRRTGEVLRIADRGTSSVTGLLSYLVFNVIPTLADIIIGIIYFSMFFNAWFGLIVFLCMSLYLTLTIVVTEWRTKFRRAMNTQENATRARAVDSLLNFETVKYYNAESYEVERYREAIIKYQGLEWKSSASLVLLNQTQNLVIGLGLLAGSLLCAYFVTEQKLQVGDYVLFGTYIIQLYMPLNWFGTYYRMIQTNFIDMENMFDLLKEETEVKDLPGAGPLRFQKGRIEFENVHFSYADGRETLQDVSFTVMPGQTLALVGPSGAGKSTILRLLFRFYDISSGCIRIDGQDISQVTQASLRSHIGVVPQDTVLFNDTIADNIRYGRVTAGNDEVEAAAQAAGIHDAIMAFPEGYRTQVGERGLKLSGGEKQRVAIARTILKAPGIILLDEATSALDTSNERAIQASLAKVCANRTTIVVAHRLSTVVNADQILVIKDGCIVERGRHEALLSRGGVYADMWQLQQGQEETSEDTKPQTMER
VLA-4 allo CP: human VLA-4 allosteric modulation in cherry picked compounds; AID 2813; shares compounds with VLA-4 inh; 2% of 1,300 active; inhibition, % at 6.7 µM; U937 cells, HUTS-21 LIBS mAb binding, flow cytometry; LDV ligand present at threefold Kd; in the data active means inhibition above about 40%;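 further: 0% = ligand without compound and 100% = no ligand background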
Starred values were filed as active, the others as inactive; ! = not active in a repeat.

`O=C(CN1CCN(Cc2ccccc2)CC1)N/N=C/C=C/c1ccccc1[N+](=O)[O-]` gave VLA-4 inh 43, Exocytosis inh 15, DAGLB inh 2, MT1-MMP act inh 0, FGF22 binding 1, ABCB6 inh 2 100 and VLA-4 allo CP -14.
COc1cccc(-c2sc3ccc(OC)cc3c2-c2ccc(OCCN3CCOCC3)cc2)c1 was read as VLA-4 inh 19, Exocytosis inh 18, DAGLB inh -6, MT1-MMP act inh -3, ABCB6 inh 2 94 and VLA-4 allo CP 7.
Screening CCc1cc(C(=O)O)c(NC(=O)C(c2ccccc2)c2ccccc2)s1 returned VLA-4 inh 90*, Exocytosis inh 2, DAGLB inh 10, MT1-MMP act inh 5, ABCB6 inh 2 105 and VLA-4 allo CP 0.
`Fc1ccc2nc(Nc3nc4c(F)cccc4s3)sc2c1` gave VLA-4 inh 53*, Exocytosis inh -2, DAGLB inh -1, MT1-MMP act inh 0, ABCB6 inh 2 90 and VLA-4 allo CP 0.
Screening CCOC(=O)CSc1nnc(CNC(=O)c2ccc(S(=O)(=O)N3CCOCC3)cc2)n1C returned VLA-4 inh 42, Exocytosis inh 3, DAGLB inh -1, MT1-MMP act inh 5, FGF22 binding 0, ABCB6 inh 2 95 and VLA-4 allo CP 9.
For COc1ccc(-c2cc(=O)[nH]c(=S)[nH]2)cc1 the results were VLA-4 inh 21, Exocytosis inh -4, DAGLB inh 1, MT1-MMP act inh -3, FGF22 binding 0 and ABCB6 inh 2 134.
For Cc1noc(C)c1NC(=O)Nc1ccc2c(c1)C(=O)N(C)[C@H]1CC[C@H](CC(=O)N[C@H]3CCN(Cc4ccccc4)C3)O[C@H]1CO2 the results were FGF22 binding 0.
Screening O=C1N[C@H](C(=O)O)CS1 returned VLA-4 inh 54* and VLA-4 allo CP 5.
For Nc1nc2ccc(Cl)cc2[nH]1 the results were Exocytosis inh 1, DAGLB inh -2, MT1-MMP act inh -1, FGF22 binding 43* and ABCB6 inh 2 98.
For CCn1cc(C(=O)OCc2cccc(Br)c2)c(=O)c2ccc(C)nc21 the results were VLA-4 inh 54*, Exocytosis inh -3, DAGLB inh -4, MT1-MMP act inh 5, ABCB6 inh 2 98 and VLA-4 allo CP 0.
`Cc1cc(=O)oc2cc(OS(C)(=O)=O)ccc12` gave VLA-4 inh 41, Exocytosis inh -1, DAGLB inh 0, MT1-MMP act inh -1, FGF22 binding 0, ABCB6 inh 2 97 and VLA-4 allo CP 5.
For O=C(COC(=O)c1ccccc1C(=O)c1ccc(Cl)c([N+](=O)[O-])c1)NC1CCCCCC1 the results were VLA-4 inh 62*, Exocytosis inh 54, DAGLB inh 1, MT1-MMP act inh -17, ABCB6 inh 2 84 and VLA-4 allo CP 32.
Screening CCCN(CC(=O)Nc1ccccc1C)C(=O)C1CCCN(C(=O)c2ccc(Cl)cc2)C1 (stereo not given) returned VLA-4 inh 50*, Exocytosis inh -2, DAGLB inh 4, MT1-MMP act inh 0, FGF22 binding 0, ABCB6 inh 2 92 and VLA-4 allo CP 1.
O=C(N[C@H]1CC[C@H](CC(=O)N2CCCCC2)O[C@@H]1CO)c1ccc2c(c1)OCO2 was read as FGF22 binding 0.
`C[C@@H]1CN([C@@H](C)CO)S(=O)(=O)c2ccc(-c3ccncc3)cc2O[C@@H]1CN(C)C(=O)CN(C)C` gave FGF22 binding 0.
O=C(c1cc(-c2ccncc2)nc2ccccc12)N1CCN(c2ncccn2)CC1 was read as VLA-4 inh -9, Exocytosis inh 4, DAGLB inh 0, MT1-MMP act inh 3, FGF22 binding 0, ABCB6 inh 2 99 and VLA-4 allo CP 0.
`O=C(OCC(=O)N1CCN(C(=O)c2ccco2)CC1)c1cc(S(=O)(=O)Nc2ccc(Cl)cc2)ccc1O` gave VLA-4 inh -4, Exocytosis inh -5, DAGLB inh 3, MT1-MMP act inh 1, FGF22 binding 0 and ABCB6 inh 2 96.
Screening CCCOC(=O)c1ccc(NC(=O)c2ccccc2OC)cc1 returned VLA-4 inh 4, Exocytosis inh 8, DAGLB inh -9, MT1-MMP act inh 4, FGF22 binding 0 and ABCB6 inh 2 99.
Screening O=C(/C=C/c1ccc(O)c(O)c1)O[C@@H]1C[C@](O)(C(=O)O)C[C@@H](O)[C@H]1O returned VLA-4 inh 55*!, Exocytosis inh -5, DAGLB inh 3, MT1-MMP act inh 2, FGF22 binding -1, ABCB6 inh 2 93 and VLA-4 allo CP 1.
Cc1ccc(S(=O)(=O)c2ccc(Cl)cc2)cc1S(=O)(=O)N(C)CC(=O)O was read as VLA-4 inh 48, Exocytosis inh -6, DAGLB inh 0, MT1-MMP act inh -1, FGF22 binding 0, ABCB6 inh 2 98 and VLA-4 allo CP -3.
`COc1ccccc1NC(=O)N1CCN(c2ccccn2)CC1` gave VLA-4 inh 52*, Exocytosis inh 37, DAGLB inh 0, MT1-MMP act inh -2, FGF22 binding 0, ABCB6 inh 2 97 and VLA-4 allo CP -4.
O=C(c1cc(-c2cccnc2)nc2ccc(Br)cc12)N1CCN(c2ncccn2)CC1 was read as VLA-4 inh 1, Exocytosis inh 6, DAGLB inh -4, MT1-MMP act inh -7, ABCB6 inh 2 100 and VLA-4 allo CP -3.
Screening Nc1ncnc2c1nc(Br)n2[C@@H]1O[C@@H]2COP(=O)(O)O[C@H]2[C@H]1O returned VLA-4 inh 54*, Exocytosis inh 3, DAGLB inh 1, MT1-MMP act inh -1, FGF22 binding 0, ABCB6 inh 2 98 and VLA-4 allo CP 4.
Screening COc1ccc(OC)c(-c2csc(NC(=O)Cc3ccccc3F)n2)c1 returned VLA-4 inh -6, Exocytosis inh 50, DAGLB inh -5, MT1-MMP act inh -6, FGF22 binding 0 and ABCB6 inh 2 96.
`C[C@H](CO)N1C[C@H](C)[C@@H](CN(C)Cc2cccc(C(=O)Nc3ccccc3N)c2)OCc2ccccc2-c2c(n(C)c3ccccc23)C1=O` gave FGF22 binding 0.
`CN1[C@@H]2Cn3c(ccc(/C=C/c4ccccc4)c3=O)[C@H]1[C@@H](C(=O)NC1CCC1)[C@@H]2CO` gave FGF22 binding 0.

High-throughput results deposited in PubChem BioAssay by several laboratories.
